Legend:
Conditions in all cases: stereoisomer not certain
UniProt Q8VGC6 = biological target: T1, UniProt Q8VGC6
T1 sequence (whole entry): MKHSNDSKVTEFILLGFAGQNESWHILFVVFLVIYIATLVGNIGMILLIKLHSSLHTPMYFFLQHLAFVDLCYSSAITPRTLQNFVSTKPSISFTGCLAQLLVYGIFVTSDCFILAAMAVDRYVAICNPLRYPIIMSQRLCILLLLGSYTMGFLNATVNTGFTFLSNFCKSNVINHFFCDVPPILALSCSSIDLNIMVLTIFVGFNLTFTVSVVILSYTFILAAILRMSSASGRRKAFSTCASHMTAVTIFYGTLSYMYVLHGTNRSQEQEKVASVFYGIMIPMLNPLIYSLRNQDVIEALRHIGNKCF
In short: (§1)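 Transient luciferase assays in mammalian cell lines were common, though methods varied by source. The values come from published papers and their supplementary material, with extra details from the original authors when needed. Responsive refers to a measured signal the original authors judged statistically different from baseline, and non-responsive (inactive) to the remainder.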

UniProt Q8VGD7 = biological target: T2, UniProt Q8VGD7
T2 sequence (whole entry): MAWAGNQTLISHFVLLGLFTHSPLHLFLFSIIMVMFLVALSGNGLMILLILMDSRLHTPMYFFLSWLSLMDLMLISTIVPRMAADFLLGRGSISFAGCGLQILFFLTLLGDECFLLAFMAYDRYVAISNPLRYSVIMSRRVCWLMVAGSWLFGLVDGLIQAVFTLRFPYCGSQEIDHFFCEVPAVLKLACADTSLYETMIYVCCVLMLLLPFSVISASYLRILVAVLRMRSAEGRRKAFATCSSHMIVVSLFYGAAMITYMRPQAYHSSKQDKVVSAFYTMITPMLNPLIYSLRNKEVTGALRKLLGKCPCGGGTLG
In short: as §1

UniProt Q8VGH1 = biological target: T3, UniProt Q8VGH1
T3 sequence (whole entry): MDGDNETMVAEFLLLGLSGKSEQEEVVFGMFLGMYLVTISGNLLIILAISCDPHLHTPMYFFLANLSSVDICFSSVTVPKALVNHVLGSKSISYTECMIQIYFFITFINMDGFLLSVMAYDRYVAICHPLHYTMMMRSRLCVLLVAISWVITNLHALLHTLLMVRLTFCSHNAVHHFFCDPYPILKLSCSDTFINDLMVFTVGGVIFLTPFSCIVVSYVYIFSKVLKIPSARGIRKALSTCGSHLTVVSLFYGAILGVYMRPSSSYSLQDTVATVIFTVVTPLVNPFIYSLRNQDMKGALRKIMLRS
In short: as §1

UniProt Q8VGJ1 = biological target: T4, UniProt Q8VGJ1
T4 sequence (whole entry): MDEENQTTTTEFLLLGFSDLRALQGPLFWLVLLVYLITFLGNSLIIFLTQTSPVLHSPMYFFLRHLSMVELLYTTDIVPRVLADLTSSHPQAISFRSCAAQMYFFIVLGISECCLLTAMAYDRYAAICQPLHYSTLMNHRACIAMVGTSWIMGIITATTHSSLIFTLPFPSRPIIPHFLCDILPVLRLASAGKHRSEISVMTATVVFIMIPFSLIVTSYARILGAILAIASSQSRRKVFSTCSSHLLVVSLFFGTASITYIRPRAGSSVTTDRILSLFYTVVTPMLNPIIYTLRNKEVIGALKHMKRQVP
In short: as §1

UniProt Q8VGJ3 = biological target: T5, UniProt Q8VGJ3
T5 sequence (whole entry): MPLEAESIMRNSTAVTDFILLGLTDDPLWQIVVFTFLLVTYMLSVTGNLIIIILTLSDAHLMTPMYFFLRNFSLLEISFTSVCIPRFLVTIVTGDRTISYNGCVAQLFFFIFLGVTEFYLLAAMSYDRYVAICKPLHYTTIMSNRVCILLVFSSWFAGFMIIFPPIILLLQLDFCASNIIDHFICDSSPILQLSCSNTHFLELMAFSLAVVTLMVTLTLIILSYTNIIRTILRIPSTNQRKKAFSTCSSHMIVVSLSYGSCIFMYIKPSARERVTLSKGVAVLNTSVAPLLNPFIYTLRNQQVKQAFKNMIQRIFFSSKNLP
In short: as §1

UniProt Q8VGJ5 = biological target: T6, UniProt Q8VGJ5
T6 sequence (whole entry): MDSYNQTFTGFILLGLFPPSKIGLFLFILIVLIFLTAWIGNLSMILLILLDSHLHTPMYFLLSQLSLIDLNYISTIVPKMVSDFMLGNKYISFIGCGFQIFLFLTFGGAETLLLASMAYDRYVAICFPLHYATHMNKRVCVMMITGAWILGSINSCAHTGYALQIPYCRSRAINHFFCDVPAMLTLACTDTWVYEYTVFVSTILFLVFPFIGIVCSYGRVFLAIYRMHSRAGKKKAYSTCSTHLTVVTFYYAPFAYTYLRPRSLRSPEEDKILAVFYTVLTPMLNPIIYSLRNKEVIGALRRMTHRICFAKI
In short: as §1

UniProt Q8VGL0 = biological target: T7, UniProt Q8VGL0
T7 sequence (whole entry): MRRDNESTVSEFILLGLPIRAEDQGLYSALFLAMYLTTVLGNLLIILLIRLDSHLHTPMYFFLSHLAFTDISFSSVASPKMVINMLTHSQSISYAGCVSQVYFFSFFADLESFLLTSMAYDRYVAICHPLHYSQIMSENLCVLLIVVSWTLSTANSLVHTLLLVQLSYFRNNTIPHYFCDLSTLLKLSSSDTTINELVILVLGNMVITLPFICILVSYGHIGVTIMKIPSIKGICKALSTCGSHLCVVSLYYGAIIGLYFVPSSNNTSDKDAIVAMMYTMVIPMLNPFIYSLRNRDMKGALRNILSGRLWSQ
In short: as §1

UniProt Q8VGL7 = biological target: T8, UniProt Q8VGL7
T8 sequence (whole entry): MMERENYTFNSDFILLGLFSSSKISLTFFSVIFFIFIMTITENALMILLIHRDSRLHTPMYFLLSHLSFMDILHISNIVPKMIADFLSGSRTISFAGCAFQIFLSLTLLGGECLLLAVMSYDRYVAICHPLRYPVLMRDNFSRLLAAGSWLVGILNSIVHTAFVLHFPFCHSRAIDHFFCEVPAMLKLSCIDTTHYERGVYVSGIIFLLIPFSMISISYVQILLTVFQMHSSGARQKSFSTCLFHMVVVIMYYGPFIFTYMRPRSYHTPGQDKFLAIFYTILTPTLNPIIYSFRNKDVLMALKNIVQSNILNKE
In short: as §1

UniProt Q8VGM2 = biological target: T9, UniProt Q8VGM2
T9 sequence (whole entry): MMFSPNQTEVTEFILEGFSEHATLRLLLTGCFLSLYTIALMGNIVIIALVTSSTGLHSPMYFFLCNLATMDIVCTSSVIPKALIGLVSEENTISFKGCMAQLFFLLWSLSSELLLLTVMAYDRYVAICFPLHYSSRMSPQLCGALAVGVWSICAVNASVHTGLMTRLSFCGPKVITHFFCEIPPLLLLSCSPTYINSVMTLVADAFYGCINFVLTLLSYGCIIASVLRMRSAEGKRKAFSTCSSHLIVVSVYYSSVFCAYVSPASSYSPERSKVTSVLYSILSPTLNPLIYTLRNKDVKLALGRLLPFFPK
In short: as §1

UniProt Q8VGP6 = biological target: T10, UniProt Q8VGP6
T10 sequence (whole entry): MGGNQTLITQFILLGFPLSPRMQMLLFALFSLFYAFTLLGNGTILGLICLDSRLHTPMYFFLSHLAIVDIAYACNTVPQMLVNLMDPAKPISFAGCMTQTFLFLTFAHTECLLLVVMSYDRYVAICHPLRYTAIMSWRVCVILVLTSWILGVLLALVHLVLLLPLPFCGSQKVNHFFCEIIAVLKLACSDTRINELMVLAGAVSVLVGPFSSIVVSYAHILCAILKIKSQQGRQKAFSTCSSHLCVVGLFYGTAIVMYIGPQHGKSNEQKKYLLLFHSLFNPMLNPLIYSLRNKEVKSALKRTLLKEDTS
In short: as §1

UniProt Q8VGQ3 = biological target: T11, UniProt Q8VGQ3
T11 sequence (whole entry): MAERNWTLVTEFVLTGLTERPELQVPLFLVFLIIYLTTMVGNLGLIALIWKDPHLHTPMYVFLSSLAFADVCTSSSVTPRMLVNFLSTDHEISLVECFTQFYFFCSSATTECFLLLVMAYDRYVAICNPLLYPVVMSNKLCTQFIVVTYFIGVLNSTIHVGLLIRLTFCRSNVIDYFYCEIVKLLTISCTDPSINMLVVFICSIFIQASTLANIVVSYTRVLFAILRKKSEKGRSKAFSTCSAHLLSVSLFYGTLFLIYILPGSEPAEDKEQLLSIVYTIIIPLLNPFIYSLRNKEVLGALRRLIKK
In short: as §1

UniProt Q8VGT4 = biological target: T12, UniProt Q8VGT4
T12 sequence (whole entry): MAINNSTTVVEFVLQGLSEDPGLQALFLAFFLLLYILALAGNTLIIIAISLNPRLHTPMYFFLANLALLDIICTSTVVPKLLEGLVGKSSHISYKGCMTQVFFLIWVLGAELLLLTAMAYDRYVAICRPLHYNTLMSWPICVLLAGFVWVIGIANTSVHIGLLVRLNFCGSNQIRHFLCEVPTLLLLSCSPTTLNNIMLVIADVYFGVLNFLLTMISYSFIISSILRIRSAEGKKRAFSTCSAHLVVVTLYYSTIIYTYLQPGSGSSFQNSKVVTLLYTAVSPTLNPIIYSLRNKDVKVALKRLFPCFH
In short: as §1

UniProt Q8VGU3 = biological target: T13, UniProt Q8VGU3
T13 sequence (whole entry): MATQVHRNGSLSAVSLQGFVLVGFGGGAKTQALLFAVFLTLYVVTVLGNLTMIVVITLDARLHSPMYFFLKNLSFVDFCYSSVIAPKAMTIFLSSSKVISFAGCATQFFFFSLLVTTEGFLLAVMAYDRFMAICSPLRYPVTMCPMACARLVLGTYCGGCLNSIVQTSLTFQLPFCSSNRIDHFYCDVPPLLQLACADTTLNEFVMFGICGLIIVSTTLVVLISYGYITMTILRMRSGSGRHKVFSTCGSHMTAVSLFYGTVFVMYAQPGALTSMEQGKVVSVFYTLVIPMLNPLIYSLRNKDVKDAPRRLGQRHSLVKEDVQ
In short: as §1

UniProt Q8VGV1 = biological target: T14, UniProt Q8VGV1
T14 sequence (whole entry): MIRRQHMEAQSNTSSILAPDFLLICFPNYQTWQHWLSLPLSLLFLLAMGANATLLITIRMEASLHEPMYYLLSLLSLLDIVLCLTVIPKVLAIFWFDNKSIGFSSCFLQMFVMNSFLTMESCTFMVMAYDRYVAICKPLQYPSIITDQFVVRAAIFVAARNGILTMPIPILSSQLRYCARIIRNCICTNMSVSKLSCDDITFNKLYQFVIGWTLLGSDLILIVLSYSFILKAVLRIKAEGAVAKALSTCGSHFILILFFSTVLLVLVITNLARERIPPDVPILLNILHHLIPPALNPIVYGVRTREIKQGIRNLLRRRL
In short: as §1

UniProt Q8VGV7 = biological target: T15, UniProt Q8VGV7
T15 sequence (whole entry): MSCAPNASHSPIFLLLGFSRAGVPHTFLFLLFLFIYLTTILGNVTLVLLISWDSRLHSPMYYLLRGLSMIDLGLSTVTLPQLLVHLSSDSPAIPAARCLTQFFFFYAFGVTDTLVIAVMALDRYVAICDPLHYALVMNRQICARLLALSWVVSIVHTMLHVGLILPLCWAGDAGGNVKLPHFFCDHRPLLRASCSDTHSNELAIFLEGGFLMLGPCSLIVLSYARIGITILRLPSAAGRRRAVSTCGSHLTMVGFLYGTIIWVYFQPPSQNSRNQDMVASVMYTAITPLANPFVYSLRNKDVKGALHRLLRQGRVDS
In short: as §1

UniProt Q8VGX3 = biological target: T16, UniProt Q8VGX3
T16 sequence (whole entry): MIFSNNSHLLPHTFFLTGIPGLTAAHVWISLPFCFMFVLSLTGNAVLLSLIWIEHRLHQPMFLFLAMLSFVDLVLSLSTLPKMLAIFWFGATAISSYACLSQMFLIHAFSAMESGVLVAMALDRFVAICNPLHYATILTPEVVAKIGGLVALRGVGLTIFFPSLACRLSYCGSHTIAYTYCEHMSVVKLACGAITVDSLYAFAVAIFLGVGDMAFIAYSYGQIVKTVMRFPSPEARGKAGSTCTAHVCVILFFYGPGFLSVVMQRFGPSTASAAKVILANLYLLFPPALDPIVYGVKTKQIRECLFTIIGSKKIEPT
In short: as §1

UniProt Q8VGX5 = biological target: T17, UniProt Q8VGX5
T17 sequence (whole entry): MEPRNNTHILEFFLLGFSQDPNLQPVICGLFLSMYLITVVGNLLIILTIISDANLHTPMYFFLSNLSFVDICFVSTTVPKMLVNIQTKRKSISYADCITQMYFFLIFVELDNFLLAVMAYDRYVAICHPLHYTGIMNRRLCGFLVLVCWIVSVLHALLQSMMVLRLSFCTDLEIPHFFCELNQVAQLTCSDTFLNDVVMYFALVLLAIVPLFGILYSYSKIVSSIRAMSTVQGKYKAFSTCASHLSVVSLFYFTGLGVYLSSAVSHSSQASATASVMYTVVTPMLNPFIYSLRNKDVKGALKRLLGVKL
In short: as §1

Measured: odorant receptor agonist call;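 note: active if original authors judged signal statistically different from baseline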

c1ccccc1
inactive: all assays above

CCCCC(=O)O
inactive: all assays above

CCCCCCC=CC=O
inactive: UniProt Q8VGC6 | UniProt Q8VGJ3 | UniProt Q8VGL0 | UniProt Q8VGU3 | UniProt Q8VGV7 | UniProt Q8VGX3 | UniProt Q8VGX5

COc1cc(C(=O)O)ccc1O
inactive: all assays above

CCSSCC
inactive: UniProt Q8VGC6 | UniProt Q8VGJ3 | UniProt Q8VGL0 | UniProt Q8VGU3 | UniProt Q8VGV7 | UniProt Q8VGX3 | UniProt Q8VGX5
